Measured values from PubChem BioAssay AID588705 (Broad Institute, 2011).
Calls of active or inactive are those of the source. The rule behind the calls is not given here.

Tested on: not listed separately
Experiment: viability of MDA231 breast tumor cells – cell-based, CellTiter-Glo luminescence, dry powder, dose response (AID 588705)
Details: MDA-MB-231 viability, CellTiter-Glo luminescence, 72 h
How it was run: (§1)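 Measured by: CellTiter-Glo luminescence / System: MDA231 (MDA-MB-231) human breast cancer cell line / Amount: 1000 cells/well / Incubation: compound added 24 h post-seeding, then 72 h exposure / Controls: DMSO-only wells as negative (normalization) control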

SMILES | outcome
O=C(N/N=C/c1ccc[nH]1)c1cc2ccccc2o1 | inactive

Tested on: MDA-MB-231 viability, CellTiter-Glo luminescence, 72 h
Experiment: as above
Details: not given
How it was run: as §1

SMILES | AC50
O=C(COc1cc(Cl)ccc1Cl)N/N=C/c1ccc[nH]1 | 7.24 µM
O=C(COc1ccc(Cl)cc1Cl)N/N=C/c1cnc[nH]1 | 31.6 µM
O=C(COc1ccc(Cl)cc1Cl)N/N=C/c1ccc[nH]1 | 47.6 µM
CC(C)(C)c1ccc2c(c1)OC(C(=O)N/N=C/c1ccc[nH]1)CO2 (configuration not stated) | 14.7 µM
Cc1cc(Cl)ccc1OCC(=O)N/N=C/c1ccc[nH]1 | 16.7 µM
O=C(COc1c(Cl)cc(Cl)cc1Cl)N/N=C/c1ccc[nH]1 | 2.81 µM
